Results as given in ChEMBL document CHEMBL1157790, “3'-bromo analogues of pyrimidine nucleosides as a new class of potent inhibitors of Mycobacterium tuberculosis” (J Med Chem, 2010).

Assays:
Type in all cases: functional
[1] = test system: Mycobacterium tuberculosis; test: Antimycobacterial activity against rifampin-resistant Mycobacterium tuberculosis H37Rv at 1 to 2 ug/ml by radiometric BACTEC assay
Method in brief: (§1)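 Isoniazid- or rifampicin-resistant H37Rv, growing inoculum 2.5-5.0 × 10⁵ CFU/vial, in radiometric 7H12 (BACTEC 12B) medium at 37 °C with two-fold compound dilutions. Growth index read daily in a BACTEC 460 until the 1:100 inoculum control reached GI 30. Percent inhibition = GI test/GI control × 100.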

[2] = test system: Mycobacterium tuberculosis; test: Antimycobacterial activity against isoniazid-resistant Mycobacterium tuberculosis H37Rv at 10 ug/ml by radiometric BACTEC assay; method in brief: as §1
[3] = test system: Mycobacterium tuberculosis; test: Antimycobacterial activity against rifampin-resistant Mycobacterium tuberculosis H37Rv at 10 ug/ml by radiometric BACTEC assay; method in brief: as §1
[4] = test system: Mycobacterium tuberculosis; test: Antimycobacterial activity against isoniazid-resistant Mycobacterium tuberculosis H37Rv at 2 ug/ml by radiometric BACTEC assay; method in brief: as §1
[5] = test system: Mycobacterium tuberculosis; test: Antimycobacterial activity against isoniazid-resistant Mycobacterium tuberculosis H37Rv at 25 ug/ml by radiometric BACTEC assay; method in brief: as §1
[6] = test system: Mycobacterium tuberculosis; test: Antimycobacterial activity against rifampin-resistant Mycobacterium tuberculosis H37Rv at 5 to 10 ug/ml by radiometric BACTEC assay; method in brief: as §1
[7] = test system: Mycobacterium tuberculosis; test: Antimycobacterial activity against rifampin-resistant Mycobacterium tuberculosis H37Rv at 1 ug/ml by radiometric BACTEC assay; method in brief: as §1
[8] = test system: Mycobacterium tuberculosis; test: Antimycobacterial activity against rifampin-resistant Mycobacterium tuberculosis H37Rv at 2 ug/ml by radiometric BACTEC assay; method in brief: as §1

In the case of `Cc1cn([C@@H]2O[C@H](CO)[C@@H](Br)[C@@H]2O)c(=O)[nH]c1=O`, the “inhibition (INH)” value [1] is reported as 50%, the inhibition at 10 µg/mL [2] is reported as 75% and the inhibition at 10 µg/mL [3] is reported as 70%. For the same compound, the inhibition at 2 µg/mL [4] was 50%.
In the case of `Cc1cn([C@H]2C[C@H](Br)[C@@H](CO)O2)c(=O)[nH]c1=O`, the inhibition at 10 µg/mL [2] is reported as 50%, the inhibition at 25 µg/mL [5] is reported as 75% and the “inhibition (INH)” value [6] is reported as 50%.
With `NNC(=O)c1ccncc1` [ISONIAZID] the inhibition at 1 µg/mL [7] was 100% and the inhibition at 2 µg/mL [4] was 0%.
`CO[C@H]1/C=C/O[C@@]2(C)Oc3c(C)c(O)c4c(O)c(c(/C=N/N5CCN(C)CC5)c(O)c4c3C2=O)NC(=O)/C(C)=C\C=C\[C@H](C)[C@H](O)[C@@H](C)[C@@H](O)[C@@H](C)[C@H](OC(C)=O)[C@@H]1C` [RIFAMPIN] gave an inhibition at 2 µg/mL [8] of 0%.
